Assay results of several laboratories.
Target: Rhodopsin kinase GRK1 (GRK1, Homo sapiens, UniProt Q15835)
Residues used in one study (Q15835 1-563): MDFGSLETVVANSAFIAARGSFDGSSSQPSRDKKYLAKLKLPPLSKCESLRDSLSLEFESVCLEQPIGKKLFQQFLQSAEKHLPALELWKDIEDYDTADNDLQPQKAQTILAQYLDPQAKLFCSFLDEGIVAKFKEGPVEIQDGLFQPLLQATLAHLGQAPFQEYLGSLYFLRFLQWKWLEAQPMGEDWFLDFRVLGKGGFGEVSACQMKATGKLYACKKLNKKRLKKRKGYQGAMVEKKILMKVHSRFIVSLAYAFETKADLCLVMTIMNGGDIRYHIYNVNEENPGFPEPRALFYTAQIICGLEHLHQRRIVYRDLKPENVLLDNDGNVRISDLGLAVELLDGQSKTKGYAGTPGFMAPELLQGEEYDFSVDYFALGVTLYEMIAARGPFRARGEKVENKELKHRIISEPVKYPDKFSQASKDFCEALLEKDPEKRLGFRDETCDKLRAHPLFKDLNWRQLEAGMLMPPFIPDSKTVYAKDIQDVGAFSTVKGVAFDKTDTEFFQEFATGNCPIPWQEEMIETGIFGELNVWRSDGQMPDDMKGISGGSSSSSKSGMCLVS

COc1ncc2cc3ccccc3nc2c1C#N  remaining binding (cell-free assay, competition with immobilised ligand; 5 µM): 98%
O=C(Nc1c[nH]nc1C(=O)NC1CCNCC1)c1cc(F)cc(F)c1  remaining binding (binding, competition with immobilised ligand; 1 µM): 83%
Cc1cnc(Nc2ccc(C(=O)N3CCC(N4CCCC4)CC3)cc2)nc1-c1cc2ccccc2s1  remaining binding (binding, competition with immobilised ligand; 1 µM): 64%
N[C@@H]1CCN(c2nccc(-c3cnn4ncccc34)n2)C1  remaining binding (binding; 1 µM): 100%
CC(=O)N1CCC(c2ccc(C(=O)NC3=NCCN3)cc2C(F)(F)F)CC1  remaining binding (cell-free assay, competition with immobilised ligand; 1 µM): 95%
FC(F)(F)Oc1cccc(-c2cnc3ccc(-c4ccncc4)nn23)c1  remaining binding (cell-free assay, competition with immobilised ligand; 5 µM): 38%
CC1=C(C#N)C(c2ccc3c(c2)c(NC(=O)c2ccccc2C)nn3C)C(C#N)=C(C)N1  remaining binding (cell-free assay, competition with immobilised ligand; 1 µM): 88%
O=C(c1ccc(Nc2ncc(Cl)c(-c3ccc(Cl)s3)n2)cc1)N1CCC(N2CCCC2)CC1  remaining binding (binding, competition with immobilised ligand; 1 µM): 100%
C[C@@H](c1ccc(-n2cnc3c(N)ncnc32)cc1)N1CCc2nn(C)c(Cc3ccccc3)c2C1=O  remaining binding (binding, competition with immobilised ligand; 0.1 µM): 76%
CN(C)c1nccc(-c2cnn3ncccc23)n1  remaining binding (binding; 1 µM): 79%
O=C(NCCCN1CCOCC1)c1ccc(Nc2nccc(-c3cc4ccccc4s3)n2)cc1  remaining binding (binding, competition with immobilised ligand; 1 µM): 74%
CN(CCCC(F)(F)F)c1nccc(-c2cnn3ncccc23)n1  remaining binding (binding; 1 µM): 100%
C=CC(=O)N1CCC(C(=O)NCC(=O)N2CCN(c3nc(-c4cnc(N)nc4C(F)F)nc(N4CCOCC4)n3)CC2)CC1  remaining binding (binding, competition with immobilised ligand; 1 µM): 67%
CCC(=O)N[C@@H]1CC[C@H](C(=O)N(C)c2ccc(-c3nc4ccccc4o3)cc2)C1  remaining binding (cell-free assay, competition with immobilised ligand; 1 µM): 76%
CNC(=O)[C@@H]1CC[C@@H](n2c(-c3ccc4cnccc4c3)nc3ccc(C(=O)NCc4cccc(C(N)=O)c4)cc32)C1  remaining binding (binding, competition with immobilised ligand; 1 µM): 67%
C[C@H]1CCN(c2nccc(-c3cnn4ncccc34)n2)C1  remaining binding (binding; 1 µM): 74%
CS(=O)(=O)c1cc(C2(NC(=O)c3cncc4c3cnn4-c3ccc(F)cc3)CC2)ccn1  remaining binding (cell-free assay, competition with immobilised ligand; 1 µM): 87%
COc1ccnn2ncc(-c3ccnc(N(C)C)n3)c12  remaining binding (binding; 1 µM): 82%
CN(C(=O)c1ccccc1)c1cc(N(C)c2ccc3c(c2)CCc2ccc(C(=O)NCCN4CCOCC4)cc2C3=O)ccc1F  remaining binding (cell-free assay, competition with immobilised ligand; 1 µM): 93%
